Calls of active or inactive are those of the source. No cut-off for these calls is given here.
How the values were obtained:
[1] = target: Toll-like receptor 2 (Homo sapiens) (UniProt O60603); experiment: Activation of human TLR2 transfected in HEK293 cells at 10 uM after 20 to 24 hrs by SEAP assay; type: cell-based
[2] = test system: BMDC; experiment: Induction of IL6 secretion in C57BL/6 mouse TLR4 deficient BMDC cells at 10 uM after 18 hrs by ELISA; type: functional, cell-based
In short: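 BMDC from Tlr4–/– mice (backcrossed 10 generations onto C57BL/6) and wild-type mice incubated with 10 μM compound for 18 h; IL-6 in culture supernatants by ELISA.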

[3] = target: T1, Toll-like receptor 4 (Mus musculus) (UniProt Q9QUK6); experiment: Activation of TLR4-mediated type 1 IFN release in C57BL/6 mouse BMDC cells assessed as IP10 level after overnight incubation by ELISA; type: cell-based
T1 sequence (whole entry): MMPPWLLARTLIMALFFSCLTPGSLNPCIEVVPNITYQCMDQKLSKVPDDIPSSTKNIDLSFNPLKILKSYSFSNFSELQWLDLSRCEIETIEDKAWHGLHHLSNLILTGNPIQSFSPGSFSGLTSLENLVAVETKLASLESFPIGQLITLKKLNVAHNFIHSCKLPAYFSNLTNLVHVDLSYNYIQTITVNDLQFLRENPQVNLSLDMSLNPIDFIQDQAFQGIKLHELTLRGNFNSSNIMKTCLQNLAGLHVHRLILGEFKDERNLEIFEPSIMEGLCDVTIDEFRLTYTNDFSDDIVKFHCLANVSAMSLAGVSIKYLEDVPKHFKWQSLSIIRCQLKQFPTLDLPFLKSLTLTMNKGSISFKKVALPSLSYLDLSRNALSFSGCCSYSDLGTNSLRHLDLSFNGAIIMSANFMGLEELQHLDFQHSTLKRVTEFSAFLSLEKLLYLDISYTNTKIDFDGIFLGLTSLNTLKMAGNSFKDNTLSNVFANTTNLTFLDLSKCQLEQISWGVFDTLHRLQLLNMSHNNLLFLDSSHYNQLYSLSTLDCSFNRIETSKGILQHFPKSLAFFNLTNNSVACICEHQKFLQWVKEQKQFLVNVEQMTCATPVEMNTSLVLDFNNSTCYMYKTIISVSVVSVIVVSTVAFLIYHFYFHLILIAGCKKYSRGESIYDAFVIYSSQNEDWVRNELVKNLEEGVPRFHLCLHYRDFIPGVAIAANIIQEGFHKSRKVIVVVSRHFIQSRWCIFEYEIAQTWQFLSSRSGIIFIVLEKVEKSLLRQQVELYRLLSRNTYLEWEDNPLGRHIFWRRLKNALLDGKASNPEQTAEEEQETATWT
In short: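 Wild-type BMDC incubated overnight with graded concentrations, 0.5% DMSO vehicle; IP-10 in supernatants by ELISA as surrogate of type I IFN. Mean ± SEM of triplicates; two independent experiments.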

[4] = target: T1, Toll-like receptor 4 (Mus musculus); experiment: Activation of TLR4 in C57BL/6 mouse BMDC cells assessed as AUC of IL6 release after 18 hrs by ELISA relative to N-cyclohexyl-2-(4-oxo-3-phenyl-4,5-dihydro-3H-pyrimido[5,4-b]indol-2-ylthio)acetamide; type: cell-based
In short: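 C57BL/6 bone marrow DC, 10^5 cells/well in RPMI-10% FCS, 18 h at 37 °C with titrated doses 312 nM–10 μM; supernatant IL-6 by ELISA. Each curve converted to percent activity (background subtracted, plate-adjusted), AUC by trapezoid method, normalized to reference hit set at 100 per experiment. LPS 10 ng/mL positive control; 0.5% DMSO vehicle.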

[5] = target: Toll-like receptor 4 (Homo sapiens) (UniProt O00206); experiment: Activation of human TLR4 transfected in HEK293 cells after 18 hrs by SEAP assay relative to N-cyclohexyl-2-(4-oxo-3-phenyl-4,5-dihydro-3H-pyrimido[5,4-b]indol-2-ylthio)acetamide; type: cell-based; design: concentration or dose not given beside the values
Sequence of Toll-like receptor 4 (Homo sapiens) (O00206 whole entry): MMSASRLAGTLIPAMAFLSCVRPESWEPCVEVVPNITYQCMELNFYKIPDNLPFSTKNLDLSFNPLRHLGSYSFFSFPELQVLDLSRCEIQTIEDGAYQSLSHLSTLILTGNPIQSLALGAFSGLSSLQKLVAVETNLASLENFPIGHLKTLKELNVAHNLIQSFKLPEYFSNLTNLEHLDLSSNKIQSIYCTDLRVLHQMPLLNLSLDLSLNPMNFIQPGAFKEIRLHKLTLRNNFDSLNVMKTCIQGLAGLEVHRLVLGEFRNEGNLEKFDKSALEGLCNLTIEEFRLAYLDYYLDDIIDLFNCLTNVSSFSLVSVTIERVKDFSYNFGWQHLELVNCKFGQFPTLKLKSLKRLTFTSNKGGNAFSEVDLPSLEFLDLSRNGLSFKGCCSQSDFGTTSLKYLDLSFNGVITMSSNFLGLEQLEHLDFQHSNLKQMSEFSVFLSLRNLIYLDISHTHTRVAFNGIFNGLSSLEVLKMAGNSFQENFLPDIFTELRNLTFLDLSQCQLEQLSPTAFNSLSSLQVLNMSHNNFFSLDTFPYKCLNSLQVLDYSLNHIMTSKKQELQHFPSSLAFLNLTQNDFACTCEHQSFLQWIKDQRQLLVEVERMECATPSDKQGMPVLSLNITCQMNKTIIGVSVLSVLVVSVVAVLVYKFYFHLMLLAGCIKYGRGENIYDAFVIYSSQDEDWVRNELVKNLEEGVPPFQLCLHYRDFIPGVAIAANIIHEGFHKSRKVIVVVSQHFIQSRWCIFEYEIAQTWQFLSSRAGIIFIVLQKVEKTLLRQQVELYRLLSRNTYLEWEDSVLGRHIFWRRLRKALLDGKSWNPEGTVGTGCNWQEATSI
In short: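 Human TLR4 HEK-Blue cells (2.5 × 10^4/well) given compound at 10 μM for 18 h, 0.5% DMSO vehicle; SEAP in supernatant read at 630 nm, normalized to reference hit set at 100. LPS 10 ng/mL positive control.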

[6] = target: T2, Toll-like receptor 7 (Homo sapiens) (UniProt Q9NYK1); experiment: Activation of human TLR7 transfected in HEK293 cells at 10 uM after 20 to 24 hrs by SEAP assay; type: cell-based
T2 sequence (whole entry): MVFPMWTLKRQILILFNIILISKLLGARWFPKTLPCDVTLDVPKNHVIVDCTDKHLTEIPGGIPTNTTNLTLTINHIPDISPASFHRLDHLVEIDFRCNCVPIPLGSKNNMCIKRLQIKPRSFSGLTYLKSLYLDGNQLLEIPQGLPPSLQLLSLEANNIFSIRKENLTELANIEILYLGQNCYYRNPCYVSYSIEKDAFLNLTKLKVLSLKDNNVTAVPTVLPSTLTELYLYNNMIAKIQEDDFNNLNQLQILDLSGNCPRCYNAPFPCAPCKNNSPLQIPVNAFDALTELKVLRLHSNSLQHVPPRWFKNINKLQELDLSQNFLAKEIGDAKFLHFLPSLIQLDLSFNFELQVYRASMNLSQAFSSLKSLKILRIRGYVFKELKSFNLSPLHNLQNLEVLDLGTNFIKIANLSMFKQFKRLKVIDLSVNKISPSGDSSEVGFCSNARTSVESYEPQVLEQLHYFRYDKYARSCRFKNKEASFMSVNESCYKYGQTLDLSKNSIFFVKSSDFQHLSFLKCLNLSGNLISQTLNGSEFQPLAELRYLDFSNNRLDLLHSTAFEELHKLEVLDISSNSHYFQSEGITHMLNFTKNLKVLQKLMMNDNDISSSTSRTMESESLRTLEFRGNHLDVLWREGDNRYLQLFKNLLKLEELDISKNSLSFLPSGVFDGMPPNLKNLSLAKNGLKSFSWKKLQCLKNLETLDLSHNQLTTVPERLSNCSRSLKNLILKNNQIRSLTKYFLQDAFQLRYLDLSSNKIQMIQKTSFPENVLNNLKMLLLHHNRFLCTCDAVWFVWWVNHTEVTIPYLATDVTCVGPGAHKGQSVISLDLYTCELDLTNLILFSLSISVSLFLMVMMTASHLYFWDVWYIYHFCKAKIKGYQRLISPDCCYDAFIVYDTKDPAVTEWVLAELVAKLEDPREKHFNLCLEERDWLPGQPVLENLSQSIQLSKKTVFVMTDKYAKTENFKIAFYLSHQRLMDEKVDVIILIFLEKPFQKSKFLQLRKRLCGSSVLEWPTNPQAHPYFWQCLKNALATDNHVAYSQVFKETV

Sequence of Toll-like receptor 2 (Homo sapiens) (O60603 whole entry): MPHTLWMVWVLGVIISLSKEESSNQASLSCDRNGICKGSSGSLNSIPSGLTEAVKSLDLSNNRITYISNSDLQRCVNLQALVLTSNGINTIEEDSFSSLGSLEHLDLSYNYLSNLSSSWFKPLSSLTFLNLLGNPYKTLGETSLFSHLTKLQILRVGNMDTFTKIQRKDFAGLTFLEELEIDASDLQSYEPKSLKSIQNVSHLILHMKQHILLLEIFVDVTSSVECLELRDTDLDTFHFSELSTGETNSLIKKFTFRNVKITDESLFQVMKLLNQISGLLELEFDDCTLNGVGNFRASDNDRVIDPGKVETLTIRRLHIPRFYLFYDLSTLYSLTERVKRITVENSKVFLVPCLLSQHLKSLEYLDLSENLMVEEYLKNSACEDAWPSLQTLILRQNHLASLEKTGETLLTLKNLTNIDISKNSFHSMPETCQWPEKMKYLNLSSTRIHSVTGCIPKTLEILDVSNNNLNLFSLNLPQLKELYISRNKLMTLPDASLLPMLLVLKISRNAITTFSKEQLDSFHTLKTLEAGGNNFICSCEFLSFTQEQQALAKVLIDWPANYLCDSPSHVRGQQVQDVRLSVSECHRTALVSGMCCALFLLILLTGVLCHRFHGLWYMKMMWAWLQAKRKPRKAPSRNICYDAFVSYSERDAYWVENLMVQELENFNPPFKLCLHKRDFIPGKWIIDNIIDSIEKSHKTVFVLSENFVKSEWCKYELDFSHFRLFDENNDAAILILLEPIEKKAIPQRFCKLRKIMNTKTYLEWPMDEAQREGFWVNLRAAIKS

O=C(CSc1nc2c([nH]c3ccccc32)c(=O)n1-c1ccccc1)NC1CCCCC1
Activity [1]: inactive | Activity [2]: inactive | Activity [3]: Dose-dependent effect | Activity [4]: 100% | Activity [5]: 100% | Activity [6]: inactive
